Results on 34 molecules are retold here after ChEMBL document CHEMBL1128597, “Picornavirus inhibitors: trifluoromethyl substitution provides a global protective effect against hepatic metabolism” (J Med Chem, 1995).

SMILES strings stand for the structures.

One series is described as follows: Tested for pharmacokinetic parameter in fasted Beagle dogs (Clearance value of the compound) iv administration. The class given is ADME, organism-based, Canis lupus familiaris. Conditions: dog, in vivo. The essentials: (§1)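 Single intravenous bolus of 10 mg/kg given to fasted beagle dogs. Plasma was extracted with hexane and assayed by GC with electron-capture detection or by reverse-phase HPLC, depending on the analyte. Concentrations below the minimum quantifiable level were ignored when computing means. Half-life and CL were derived from plasma profiles by model-independent methods, and AUC by the trapezoidal rule.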
`Cc1cc(CCCOc2c(C)cc(-c3noc(C(F)(F)F)n3)cc2C)on1` [PLECONARIL]: the clearance is 12.8 mL/min/kg.
Same read-out and setting: the value for `Cc1cc(CCCCCOc2c(Cl)cc(C3=NCCO3)cc2Cl)on1` [WIN-54954] was 31.8 mL/min/kg.

The nature of a further series: Tested for pharmacokinetic parameter in fasted Beagle dogs (Area Under Curve value) iv administration. The following applies: dog, in vivo. The class given is ADME, organism-based, Canis lupus familiaris. In a few lines:
as §1
Take `Cc1cc(CCCOc2c(C)cc(-c3noc(C(F)(F)F)n3)cc2C)on1` [PLECONARIL]: the AUC was 11800 ng·h/mL.
Molecule `Cc1cc(CCCCCOc2c(Cl)cc(C3=NCCO3)cc2Cl)on1` [WIN-54954] gave an AUC of 4910 ng·h/mL.

Another series is described as follows: t1/2 in monkey liver microsomes. The class given is ADME, Microsome. The following applies: simiiformes.
For the molecule `Cc1cc(CCCOc2c(C)cc(-c3noc(C(F)F)n3)cc2C)on1`, the half-life was found to be 1.42 h.
Same read-out and setting: the value for `COCc1cc(CCCOc2c(C)cc(-c3noc(C(F)(F)F)n3)cc2C)on1` was 1.58 h; that for `Cc1cc(CCCOc2c(C)cc(-c3noc(C(Cl)(Cl)Cl)n3)cc2C)on1` was 0.183 h; that for `Cc1cc(CCCOc2c(C)cc(-c3noc(CF)n3)cc2C)on1` was 0.233 h.
Regarding `Cc1ccc(CCCOc2c(C)cc(-c3noc(C(F)(F)F)n3)cc2C)cn1`, the half-life amounted to 1.97 h.
Molecule `Cc1cc(CCCOc2c(C)cc(-c3noc(C(N)=O)n3)cc2C)on1` yielded a half-life of 2.3 h.
On the same count and under the same terms, for `Cc1ccc(CCCOc2c(C)cc(-c3noc(C)n3)cc2C)cn1` the value was 1.37 h; for `Cc1nc(-c2cc(C)c(OCCCc3cccc(F)n3)c(C)c2)no1`, 0.283 h; for `Cc1cc(CCCOc2c(C)cc(-c3noc(C(C)(F)F)n3)cc2C)on1`, 1.1 h.
Take `Cc1cc(CCCOc2c(C)cc(-c3noc(C#N)n3)cc2C)on1`: the half-life turned out to be 0.283 h.
On to `CCOc1nc(-c2cc(C)c(OCCCc3cc(C)no3)c(C)c2)no1`, for which the half-life is above 2.5 h.
For the molecule `CC(=O)c1ccc(CCCOc2c(C)cc(-c3noc(C(F)(F)F)n3)cc2C)o1`, the half-life is 1.05 h.
For `Cc1cc(CCCOc2c(C)cc(-c3noc(CC(F)(F)F)n3)cc2C)on1`, the half-life is 0.533 h.
`Cc1cc(CCCOc2c(C)cc(-c3noc(C4CC4)n3)cc2C)on1` gave a half-life of 2.23 h.
As to `CCc1cc(CCCOc2c(C)cc(-c3noc(C(F)(F)F)n3)cc2C)on1`, the half-life was above 2.5 h.
In turn, `CCc1cc(CCCOc2c(C)cc(-c3noc(C)n3)cc2C)on1` showed a half-life of 0.183 h.
With `COc1nc(-c2cc(C)c(OCCCc3cc(C)no3)c(C)c2)no1`, the half-life came out at 0.55 h.
The molecule `Cc1cc(-c2noc(C3CC3)n2)cc(C)c1OCCCc1cc(C2CC2)no1` had a half-life above 2.5 h.
Consider `COCc1cc(CCCOc2c(C)cc(-c3noc(C)n3)cc2C)on1`, for which the half-life turned out to be 0.5 h.
`Cc1cc(-c2noc(C3CC3)n2)cc(C)c1OCCCc1cc(CO)no1`: the half-life is above 2.5 h.
In turn, `Cc1cc(-c2noc(C(F)(F)F)n2)cc(C)c1OCCCc1cc(C[S+](C)[O-])no1` (centres undefined) showed a half-life above 2.5 h.
The molecule `Cc1cc(CCCOc2c(C)cc(-c3noc(C)n3)cc2C)on1` came in with a half-life of 0.45 h.
`CCc1cc(CCCOc2c(C)cc(-c3noc(C4CC4)n3)cc2C)on1` had a half-life of 0.9 h.
In the case of `Cc1cc(-c2noc(C3CC3)n2)cc(C)c1OCCCc1cc(OCCO)no1`, the half-life is above 2.5 h.
With `Cc1cc(-c2noc(C(F)(F)F)n2)cc(C)c1OCCCc1cc(CS(C)(=O)=O)no1`, the half-life is above 2.5 h.
`CCOc1cc(CCCOc2c(C)cc(-c3noc(C4CC4)n3)cc2C)on1` returned a half-life above 2.5 h.
The same measure, in the same setting: the value for `Cc1cc(-c2noc(C(F)(F)F)n2)cc(C)c1OCCCc1cc(CO)no1` was above 2.5 h.
`CCOCc1cc(CCCOc2c(C)cc(-c3noc(C(F)(F)F)n3)cc2C)on1` gave a half-life above 2.5 h.
In the case of `COCc1cc(CCCOc2c(C)cc(-c3noc(C4CC4)n3)cc2C)on1`, the half-life was above 2.5 h.
Same read-out and setting: the value for `CC(=O)c1ccc(CCCOc2c(C)cc(-c3noc(C)n3)cc2C)o1` was 0.617 h; that for `Cc1nc(-c2cc(C)c(OCCCc3cc(C(F)(F)F)no3)c(C)c2)no1` was 0.55 h; that for `Cc1cc(-c2noc(C(F)(F)F)n2)cc(C)c1OCCCc1cccc(F)n1` was above 2.5 h.
On the same count and under the same terms, for `Cc1cc(CCCOc2c(C)cc(-c3noc(C(F)(F)F)n3)cc2C)on1` [PLECONARIL] the value was above 2.5 h.

The nature of another series: Tested for pharmacokinetic parameter in fasted Beagle dogs (Half-life) iv administration. The class given is ADME, organism-based, Canis lupus familiaris. Conditions: dog, in vivo. The essentials: as §1
In the case of `Cc1cc(CCCOc2c(C)cc(-c3noc(C(F)(F)F)n3)cc2C)on1` [PLECONARIL], the half-life was 27 h.
In turn, `Cc1cc(CCCCCOc2c(Cl)cc(C3=NCCO3)cc2Cl)on1` [WIN-54954] yielded a half-life of 7 h.
